Reference: ChEMBL document CHEMBL1123626, “Novel irreversible ligands specific for "peripheral" type benzodiazepine receptors: (+/-)-, (+)-, and (-)-1-(2-chlorophenyl)-N-(1-methylpropyl)-N- (2-isothiocyanatoethyl)-3-isoquinolinecarboxamide and 1-(2-isothiocyanatoethyl)-7-chloro-1,3-dihydro-5-(4-chlorophenyl )-2H-1,4-benzodiazepin-2-one” (J Med Chem, 1987)

Assays:
[1] = Inhibition of [3H]-Ro- 5-4864 binding to Peripheral Benzodiazepine Receptor of rat brain (255 mg protein)
[2] = Inhibition of [3H]-Ro- 5-4864 binding to Peripheral Benzodiazepine Receptor of rat kidney (62 mg protein)
[3] = Inhibition of [3H]-PK 11195 binding to Peripheral Benzodiazepine Receptor of rat brain tissue (263 mg protein)
[4] = Inhibition of [3H]-PK 11195 binding to Peripheral Benzodiazepine Receptor of rat kidney tissue (50 mg protein)
[5] = Inhibition of [3H]-PK 11195 binding to Peripheral Benzodiazepine Receptor of rat kidney tissue (22 mg protein)
How it was run: (§1)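 Kidneys from male Sprague-Dawley rats (150-200 g), decapitated, were decapsulated, minced, and homogenized in ice-cold 50 mM potassium phosphate (pH 7.0). The homogenate was spun at 23000 g for 20 min at 4 °C and the pellet resuspended. Tritiated radioligand was used at 1 nM against six inhibitor concentrations in triplicate. IC50 and pseudo Hill coefficient are given as means of two experiments.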

[6] = Inhibition of [3H]-PK 11195 binding to Peripheral Benzodiazepine Receptor of rat brain tissue (110 mg protein)
How it was run: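 Brain membrane binding used 1 nM tritiated radioligand, with six inhibitor concentrations each run in triplicate. Protein per assay was as specified. IC50 in nmol/L and pseudo Hill coefficient are reported as means of two independent experiments.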

[7] = Inhibition of [3H]-Ro- 5-4864 binding to Peripheral Benzodiazepine Receptor of rat kidney (22 mg protein)
How it was run: as §1

[8] = Inhibition of [3H]-Ro- 5-4864 binding to Peripheral Benzodiazepine Receptor of rat kidney (110 mg protein)
How it was run: as §1

[9] = Inhibition of [3H]-PK 11195 binding to Peripheral Benzodiazepine Receptor of rat kidney tissue (110 mg protein)
How it was run: as §1

Row | IC50 [5] [nM l-1] | IC50 [6] [nM l-1] | IC50 [7] [nM l-1] | IC50 [8] [nM l-1] | IC50 [9] [nM l-1] | Structure (SMILES) | IC50 [1] [nM l-1] | IC50 [2] [nM l-1] | IC50 [3] [nM l-1] | IC50 [4] [nM l-1]
1 |  |  |  |  |  | O=C1CN=C(c2ccc(Cl)cc2)c2cc(Cl)ccc2N1CCN=C=S | 2.1 | 1.2 | 2.1 | 1.2
2 |  |  |  |  |  | CCC(C)N(CCN=C=S)C(=O)c1cc2ccccc2c(-c2ccccc2Cl)n1 (racemic) | 3 | 2 | 15 | 2.9
3 | 3.9 | 10 | 2.9 | 6.3 |  | CCC(C)N(CCN=C=S)C(=O)c1cc2ccccc2c(-c2ccccc2Cl)n1 (single isomer, unassigned; (-)) |  |  |  | 
4 | 1.6 |  | 1.2 | 2.9 | 3.5 | CCC(C)N(CCN=C=S)C(=O)c1cc2ccccc2c(-c2ccccc2Cl)n1 (stereo in doubt; 11b) |  |  |  | 
